Screening results as filed in PubChem.
HKDC1 inhibitor = HKDC1 (human) hexokinase inhibition; Q2TB90; hit rate 0.16% among 340,000; recombinant HKDC1, G6PDH/diaphorase resazurin coupled fluorescence; inhibition, % at 20 µM;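 active = inhibition above about 35% when tested at 20 µM, limit read from the data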;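 note: plate controls were DMSO wells with enzyme for no effect and DMSO wells lacking enzyme for full effect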
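Material: recombinant HKDC1 hexokinase; Amount: HKDC1 at 5 µg/mL; Medium: Tris pH 8.0 buffer with MgCl2, Tween-20, BSA, BME; Schedule: 90 min reaction incubation at room temperature, dark; Technique: coupled resazurin fluorescence, excitation 525 nm, emission 613 nm.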
ATG4B inhibitor = blocks human ATG4B protease cleavage of LC3 substrate | ATG4B cleavage of LC3-PLA2, NBD-HPC fluorescence, 1 h | Q9Y4P1 | inhibition, % at 8.33 µM | hit rate 0.51% among 340,000; in the data active = inhibition above about 40%
Target sequence (Q9Y4P1 whole entry, looked up): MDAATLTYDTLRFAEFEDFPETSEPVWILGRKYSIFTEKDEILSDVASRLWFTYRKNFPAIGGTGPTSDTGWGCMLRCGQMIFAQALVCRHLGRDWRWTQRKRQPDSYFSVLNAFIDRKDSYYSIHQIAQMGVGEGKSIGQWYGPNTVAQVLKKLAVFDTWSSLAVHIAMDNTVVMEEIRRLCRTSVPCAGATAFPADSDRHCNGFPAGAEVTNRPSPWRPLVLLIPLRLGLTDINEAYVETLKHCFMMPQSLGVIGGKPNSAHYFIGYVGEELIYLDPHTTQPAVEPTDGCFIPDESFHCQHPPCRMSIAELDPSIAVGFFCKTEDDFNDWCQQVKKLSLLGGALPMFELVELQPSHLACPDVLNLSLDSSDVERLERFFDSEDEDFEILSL
A1 inh = inhibitors of the anti-apoptotic protein A1, read as caspase activation; caspase activation, % (no concentration beside the values); MEF A1-2A-BIM cells, Caspase-Glo 3/7 luminescence, 3 h; percent of clofoctol response, vehicle zero; hit rate 0.066% among 330,000;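 active = over half of replicate activation scores above 10%, or exactly half above 10 with the replicate mean above 10; inconclusive = replicate mean below 10 yet half the replicates above 10; inactive = over half of replicates below 10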
AI-2 QS modul = modulators of Vibrio harveyi AI-2 quorum sensing system. Vibrio harveyi JMH597 AI-2 luminescence/OD600 ratio, 9 h; active compounds read low; strain lacks LuxN and CqsS sensors; 0 = neutral-control median. AID 2094. hit rate 0.4% among 300,000. activity change, % at 7.5 µM; in the data active = activity change below about -75%, passing the limit was not always enough; inconclusive = no clear call, values can overlap the other calls;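 note: luminescence divided by OD600 gain over 9 h not by final OD600 alone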
LANA-H2A inh = blocks KSHV LANA binding to histone H2A/H2B | Q9QR71 | cell-free LANA-H2A/H2B peptide, fluorescence polarization | inhibition, % (no concentration beside the values) | hit rate 0.6% among 320,000 | AID 2629; in the data active = inhibition mostly above about 10%, no sharp cut-off; inactive = mostly below about 6.7%
HDAC3 inh = inhibitors of human histone deacetylase 3; O15379; recombinant HDAC3, fluorogenic peptide/trypsin coupled, fluorescence; inhibition, % at 8.3 µM; hit rate 0.15% among 320,000; AID 2718; in the data active = inhibition above about 26%, passing the limit was not always enough; inconclusive = no clear call, values can overlap the other calls
HKDC1 act conf2 = HKDC1 (human) activation, single-dose confirmed; shares compounds with HKDC1 inhibitor; recombinant HKDC1, G6PDH/diaphorase resazurin fluorescence; active compounds read low; inhibition, % at 20 µM; hit rate 14% among 740;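 active = inhibition at or below a set negative limit, negative inhibition meaning the enzyme was activated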
* = called active by the depositor. Rows were chosen to be rich in hits. Some 1.8% of all compounds tested hit in one or more screens of this group.

How did CCS(=O)(=O)C1=NN2C(=N)/C(=C\c3ccc(OS(=O)(=O)c4ccccc4)cc3)C(=O)N=C2S1 do in these assays?
HKDC1 inhibitor: 15; ATG4B inhibitor: 37; A1 inh: -12; AI-2 QS modul: 25; LANA-H2A inh: 0; HDAC3 inh: 3

Results for Cc1c(Cc2ccccc2)c(=O)oc2c(O)c(O)ccc12 ?
HKDC1 inhibitor: 9; ATG4B inhibitor: 23; AI-2 QS modul: -18

Results for CCN(C[C@H]1N[C@@](C)(C(=O)OC)[C@H]2C(=O)N(C)C(=O)[C@@H]12)S(=O)(=O)c1ccc(C(F)(F)F)cc1 ?
HKDC1 inhibitor: 3; ATG4B inhibitor: 6; A1 inh: 0; LANA-H2A inh: 4; HDAC3 inh: 4

What do the screens show for `O=C(NCCc1ccccc1F)C1CC(=O)N(c2cccc(C(F)(F)F)c2)C1` (stereo not given)?
HKDC1 inhibitor: 0; ATG4B inhibitor: -2

How did CC(C)[C@H](NC(=O)N1CCn2c1nc1ccccc12)C(=O)NCc1ccccc1Cl do in these assays?
HKDC1 inhibitor: 3; ATG4B inhibitor: 11; A1 inh: 1; AI-2 QS modul: 9; LANA-H2A inh: 10; HDAC3 inh: -1

How did CC(C)(C)c1c(Cl)c(O)c(-c2ccccc2)c(=O)n1-c1ccccc1 do in these assays?
HKDC1 inhibitor: 36*; ATG4B inhibitor: 18; AI-2 QS modul: 25; HKDC1 act conf2: 41

Results for Cc1n[nH]c(=O)c2c(NC(=O)CSc3nnc(C4CC4)n3C)oc(C)c12 ?
HKDC1 inhibitor: 40*; ATG4B inhibitor: -1; A1 inh: 0; AI-2 QS modul: 9; LANA-H2A inh: -1; HDAC3 inh: 14; HKDC1 act conf2: -14

How did O=Cc1[nH]c2ccccc2c1N(C(=O)CCl)c1ccccc1 do in these assays?
HKDC1 inhibitor: 35*; ATG4B inhibitor: 4; AI-2 QS modul: 20; HKDC1 act conf2: 34

Results for Cn1c2ccccc2c(=O)c2c(=O)n(-c3ccc(F)cc3)c(-c3cccs3)nc21 ?
HKDC1 inhibitor: 68*; ATG4B inhibitor: -8; A1 inh: -1; AI-2 QS modul: 9; LANA-H2A inh: 0; HDAC3 inh: 1; HKDC1 act conf2: 66

What do the screens show for `CC(=O)N(C1=C(Cl)C(=O)c2ccccc2C1=O)C1CCCCC1`?
HKDC1 inhibitor: 58*; ATG4B inhibitor: -8; A1 inh: 2; AI-2 QS modul: 42; LANA-H2A inh: -1; HDAC3 inh: inconclusive; HKDC1 act conf2: 78

What do the screens show for `CC1=NOC(=O)/C1=C/c1ccc(-c2ccc(Cl)cc2)o1`?
A1 inh: 1; LANA-H2A inh: -1; HDAC3 inh: -5

How did NC(=NCc1ccc2c(c1)OCO2)NC(=O)c1ccccc1 do in these assays?
HKDC1 inhibitor: 29; ATG4B inhibitor: 15; AI-2 QS modul: -77*; HKDC1 act conf2: 17

What do the screens show for `Cc1ccc(S(=O)(=O)/N=C2/C=C(Sc3ncn[nH]3)C(=O)c3ccccc32)cc1`?
HKDC1 inhibitor: 69*; ATG4B inhibitor: 35; A1 inh: -3; LANA-H2A inh: -5; HDAC3 inh: 12; HKDC1 act conf2: 63

Results for Cc1ccc(CSc2ccc(C(=O)N3CCOCC3)cc2[N+](=O)[O-])cc1 ?
HKDC1 inhibitor: -3; ATG4B inhibitor: -10; A1 inh: 0; AI-2 QS modul: -2; LANA-H2A inh: 2; HDAC3 inh: -2

What do the screens show for `CCOC(=O)C(=Cc1ccc2c(c1)OCO2)c1ccccc1`?
HKDC1 inhibitor: -3; ATG4B inhibitor: 1

Results for Cc1cc(CNC[C@H]2O[C@@H](n3cnc(C(N)=O)n3)[C@H](O)[C@@H]2O)c(C)n1-c1cccnc1 ?
HKDC1 inhibitor: -1; ATG4B inhibitor: 0

How did Cc1ccccc1Oc1ccc2c(c1)[C@@H]1C[C@H](N(C)C(=O)Nc3cc(Cl)cc(Cl)c3)[C@H]([C@H](C)O)C(=O)N1CC2 do in these assays?
HKDC1 inhibitor: 0; ATG4B inhibitor: -3

What do the screens show for `CCS(=O)(=O)Nc1ccc2[nH]c(=O)[nH]c2c1`?
HKDC1 inhibitor: -1; ATG4B inhibitor: -2; A1 inh: 1; AI-2 QS modul: 4; LANA-H2A inh: 2; HDAC3 inh: -1

How did Cc1cc(C)cc(C(=O)n2cnnc2N)c1 do in these assays?
HKDC1 inhibitor: 0; ATG4B inhibitor: -3; A1 inh: 0; AI-2 QS modul: 15; LANA-H2A inh: -4; HDAC3 inh: inconclusive

What do the screens show for `CCOC(=O)C1=C(Cc2ccc(Cl)cc2)C(=O)c2ccccc2C1=O`?
HKDC1 inhibitor: 60*; ATG4B inhibitor: 15; A1 inh: 0; AI-2 QS modul: 7; LANA-H2A inh: 14; HDAC3 inh: 2; HKDC1 act conf2: 39

Results for C=CC1=C(C(=O)O)N2C(=O)C(NC(=O)Cc3ccccc3)C2SC1 (stereo not given) ?
HKDC1 inhibitor: 40*; ATG4B inhibitor: -10; A1 inh: -1; AI-2 QS modul: 27; LANA-H2A inh: -6; HDAC3 inh: 3; HKDC1 act conf2: -8

What do the screens show for `Oc1ccc2ccccc2c1/C=N/c1nccs1`?
HKDC1 inhibitor: 37*; ATG4B inhibitor: -3; A1 inh: 0; AI-2 QS modul: 23; LANA-H2A inh: 3; HDAC3 inh: 2; HKDC1 act conf2: 29

How did CC(=NNC(=S)N1CCCCC1)c1cccc(C)n1 do in these assays?
HKDC1 inhibitor: -40; ATG4B inhibitor: -4; HKDC1 act conf2: -40*

Results for O=C1C=CC2(C=C1)O[C@H](Cc1ccccc1)[C@@H](Cc1ccccc1)O2 ?
HKDC1 inhibitor: 38*; ATG4B inhibitor: 8; HKDC1 act conf2: 3

Results for CCC/C(C#Cc1ccsc1)=C1/c2ccccc2C(=O)N1c1ccccc1 ?
HKDC1 inhibitor: 5; ATG4B inhibitor: 0; A1 inh: 0; LANA-H2A inh: 2; HDAC3 inh: 3

Results for CNC(=O)c1ccccc1-c1cn(C)c2ccccc2c1=O ?
HKDC1 inhibitor: -6; ATG4B inhibitor: 1; A1 inh: 0; AI-2 QS modul: -4; LANA-H2A inh: 2; HDAC3 inh: 0

Results for CCCCCC(=O)Nc1cc(S(=O)(=O)O)cc2cc(S(=O)(=O)O)cc(O)c12 ?
HKDC1 inhibitor: 33; ATG4B inhibitor: 43*; HKDC1 act conf2: 19
